Activity calls are given as the source filed them. The calls are words filed in the database; no cut-off is given here.
Columns and labels:
[1] = target: Beta-secretase 1 (Homo sapiens, UniProt P56817); experiment: Inhibition of BACE1 in human H4 cells expressing APP751 Swedish mutant assessed as inhibition of amyloid beta 40 or amyloid beta 42 production incubated for 19 hrs by microplate reader analysis; assay type: cell-based
[2] = Metabolic stability in human liver microsomes assessed as parent compound remaining at 0.5 uM after 10 mins; assay type: ADME; conditions: read-out: Stability
[3] = Metabolic stability in mouse liver microsomes assessed as parent compound remaining at 0.5 uM after 10 mins; assay type: ADME; conditions: read-out: Stability
[4] = Metabolic stability in rat liver microsomes assessed as parent compound remaining at 0.5 uM after 10 mins; assay type: ADME; conditions: read-out: Stability
[5] = Plasma protein binding in rat at 1 to 10 mg/kg, po measured at 5 hrs post dose; assay type: ADME, organism-based; conditions: read-out: PPB (converted)
[6] = tested on: Salmonella typhimurium; experiment: Mutagenicity in Salmonella typhimurium by Ames test; assay type: toxicity, organism-based; conditions: salmonella enterica subsp. enterica serovar typhimurium
[7] = target: T1, Cytochrome P450 1A2 (Homo sapiens, UniProt P05177); experiment: Inhibition of CYP1A2 (unknown origin) expressed in baculovirus infected insect cells using CEC as susbtrate incubated for 45 mins by plate reader analysis in presence of NADP+; assay type: ADME
T1 sequence (P05177 whole entry): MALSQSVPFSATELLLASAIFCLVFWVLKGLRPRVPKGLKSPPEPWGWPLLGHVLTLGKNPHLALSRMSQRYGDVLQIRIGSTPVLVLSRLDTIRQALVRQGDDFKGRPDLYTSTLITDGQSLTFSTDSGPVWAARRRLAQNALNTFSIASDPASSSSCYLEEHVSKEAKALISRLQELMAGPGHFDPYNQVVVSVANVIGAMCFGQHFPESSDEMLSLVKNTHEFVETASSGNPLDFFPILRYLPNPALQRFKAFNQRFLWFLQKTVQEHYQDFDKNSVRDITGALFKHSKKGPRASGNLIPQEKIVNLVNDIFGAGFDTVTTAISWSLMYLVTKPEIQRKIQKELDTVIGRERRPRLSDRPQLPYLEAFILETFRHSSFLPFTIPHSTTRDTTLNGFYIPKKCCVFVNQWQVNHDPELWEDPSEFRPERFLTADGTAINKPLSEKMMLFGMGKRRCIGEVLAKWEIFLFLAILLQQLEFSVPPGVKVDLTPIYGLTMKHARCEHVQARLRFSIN

[8] = target: T2, Cytochrome P450 3A4 (Homo sapiens, UniProt P08684); experiment: Inhibition of CYP3A4 (unknown origin) expressed in baculovirus infected insect cells using BFC as susbtrate incubated for 45 mins by plate reader analysis in presence of NADP+; assay type: ADME
[9] = Plasma concentration in rat at 1 mg/kg, po after 5 hrs; assay type: ADME, organism-based
Summary of the method: (§1)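 Female rats given a single oral dose in PEG-400/EtOH/Tween 80 (84:15:1). Plasma and brain were collected 5 h postdose, 5 rats per dose, to measure drug exposure and brain Aβ levels. Values are means (n = 5) with SD.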

[10] = target: T3, Cytochrome P450 2C8 (Homo sapiens, UniProt P10632); experiment: Inhibition of CYP2C8 (unknown origin); assay type: ADME
T3 sequence (P10632 whole entry): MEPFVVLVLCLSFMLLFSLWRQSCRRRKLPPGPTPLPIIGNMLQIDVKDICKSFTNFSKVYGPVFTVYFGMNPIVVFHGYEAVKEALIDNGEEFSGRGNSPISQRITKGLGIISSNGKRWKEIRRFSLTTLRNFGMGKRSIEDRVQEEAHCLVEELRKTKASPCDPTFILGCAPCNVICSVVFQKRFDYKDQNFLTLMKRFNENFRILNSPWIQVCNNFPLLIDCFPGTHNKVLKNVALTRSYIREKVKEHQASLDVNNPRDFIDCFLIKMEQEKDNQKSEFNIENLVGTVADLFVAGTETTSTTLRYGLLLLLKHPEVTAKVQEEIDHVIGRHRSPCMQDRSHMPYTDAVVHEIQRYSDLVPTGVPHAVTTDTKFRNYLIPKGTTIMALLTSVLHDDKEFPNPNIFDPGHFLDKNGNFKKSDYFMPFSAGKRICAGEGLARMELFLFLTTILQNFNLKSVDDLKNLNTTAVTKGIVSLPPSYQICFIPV

[11] = Ratio of drug level in rat brain to plasma at 10 mg/kg, po after 5 hrs; assay type: ADME, organism-based; conditions: read-out: BPR; summary of the method: as §1
[12] = tested on: Rattus norvegicus; experiment: Antialzheimer activity in rat assessed as total plasma concentration required for reduction in amyloid beta (1 to 42) level in brain at 1 to 10 mg/kg, po measured at 5 hrs post dose; assay type: functional, organism-based
[13] = Drug level in rat brain at 1 mg/kg, po after 5 hrs; assay type: ADME, organism-based; conditions: read-out: Drug uptake; summary of the method: as §1
[14] = Drug level in rat brain at 3 mg/kg, po after 5 hrs; assay type: ADME, organism-based; conditions: read-out: Drug uptake; summary of the method: as §1
[15] = tested on: Mus musculus; experiment: Antialzheimer activity in mouse assessed as reduction in amyloid beta 42 level in brain at 10 mg/kg, po by ELISA relative to control; assay type: functional
[16] = Plasma concentration in rat at 10 mg/kg, po after 5 hrs; assay type: ADME, organism-based; summary of the method: as §1
[17] = tested on: Rattus norvegicus; experiment: Antialzheimer activity in po dosed rat assessed as reduction in amyloid beta (1 to 40) level in brain measured at 5 hrs post dose by ELISA; assay type: functional, organism-based; summary of the method: as §1
[18] = tested on: Plasma; experiment: Free plasma concentration in rat at 1 to 10 mg/kg, po measured at 5 hrs post dose; assay type: ADME, organism-based; conditions: in vivo
[19] = target: Cytochrome P450 2D6 (Homo sapiens, UniProt P10635); experiment: Inhibition of CYP2D6 (unknown origin) expressed in baculovirus infected insect cells using AMMC as susbtrate incubated for 45 mins by plate reader analysis in presence of NADP+; assay type: ADME
[20] = target: Cytochrome P450 2C19 (Homo sapiens, UniProt P33261); experiment: Inhibition of CYP2C19 (unknown origin) expressed in baculovirus infected insect cells using CEC as susbtrate incubated for 45 mins by plate reader analysis in presence of NADP+; assay type: ADME
[21] = target: Cytochrome P450 2C9 (Homo sapiens, UniProt P11712); experiment: Inhibition of CYP2C9 (unknown origin) expressed in baculovirus infected insect cells using MFC as susbtrate incubated for 45 mins by plate reader analysis in presence of NADP+; assay type: ADME
[22] = Ratio of drug level in rat brain to plasma at 3 mg/kg, po after 5 hrs; assay type: ADME, organism-based; conditions: read-out: BPR; summary of the method: as §1
[23] = target: T2, Cytochrome P450 3A4; experiment: Inhibition of CYP3A4 (unknown origin) expressed in baculovirus infected insect cells using benzyloxyresorufin as susbtrate incubated for 45 mins by plate reader analysis in presence of NADP+; assay type: ADME
[24] = tested on: Rattus norvegicus; experiment: Antialzheimer activity in rat assessed as free drug concentration in plasma required for reduction in amyloid beta (1 to 42) level in brain at 1 to 10 mg/kg, po measured at 5 hrs post dose; assay type: functional, organism-based
[25] = Plasma concentration in rat at 3 mg/kg, po after 5 hrs; assay type: ADME, organism-based; summary of the method: as §1
[26] = Drug level in rat brain at 10 mg/kg, po after 5 hrs; assay type: ADME, organism-based; conditions: read-out: Drug uptake; summary of the method: as §1
[27] = tested on: Plasma; experiment: Drug metabolism in mouse plasma assessed as (4S,6S)-4-(5-amino-2,3-difluorophenyl)-6-(3,5-dimethylisoxazol-4-yl)-4-methyl-5,6-dihydro-4H-1,3-thiazin-2-amine formation at 10 mg/kg, po after 3 hrs; assay type: ADME, organism-based; conditions: in vivo
[28] = tested on: Rattus norvegicus; experiment: Antialzheimer activity in po dosed rat assessed as reduction in total amyloid beta level in brain measured at 5 hrs post dose by ELISA; assay type: functional, organism-based; summary of the method: as §1
[29] = Ratio of drug level in rat brain to plasma at 1 mg/kg, po after 5 hrs; assay type: ADME, organism-based; conditions: read-out: BPR; summary of the method: as §1
[30] = tested on: Rattus norvegicus; experiment: Antialzheimer activity in po dosed rat assessed as reduction in amyloid beta (1 to 42) level in brain measured at 5 hrs post dose by ELISA; assay type: functional, organism-based; summary of the method: as §1
[31] = tested on: Rattus norvegicus; experiment: Antialzheimer activity in rat assessed as reduction in amyloid beta level in brain at 30 mg/kg, po measured at 5 hrs post dose by ELISA; assay type: functional, organism-based

Beta-secretase 1, sequence (P56817 whole entry): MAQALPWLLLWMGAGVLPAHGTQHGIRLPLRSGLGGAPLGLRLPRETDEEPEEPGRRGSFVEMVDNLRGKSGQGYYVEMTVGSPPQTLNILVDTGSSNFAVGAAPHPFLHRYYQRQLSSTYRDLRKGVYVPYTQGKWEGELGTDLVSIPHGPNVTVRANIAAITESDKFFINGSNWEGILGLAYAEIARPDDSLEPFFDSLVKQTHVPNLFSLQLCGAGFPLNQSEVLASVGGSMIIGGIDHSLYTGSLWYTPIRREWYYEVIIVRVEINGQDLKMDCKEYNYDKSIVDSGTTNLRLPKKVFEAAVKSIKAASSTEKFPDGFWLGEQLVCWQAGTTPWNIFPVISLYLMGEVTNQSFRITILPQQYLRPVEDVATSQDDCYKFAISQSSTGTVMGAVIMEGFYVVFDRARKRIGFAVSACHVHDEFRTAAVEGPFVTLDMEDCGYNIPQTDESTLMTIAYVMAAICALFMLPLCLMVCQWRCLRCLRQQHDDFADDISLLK
T2 sequence (P08684 whole entry): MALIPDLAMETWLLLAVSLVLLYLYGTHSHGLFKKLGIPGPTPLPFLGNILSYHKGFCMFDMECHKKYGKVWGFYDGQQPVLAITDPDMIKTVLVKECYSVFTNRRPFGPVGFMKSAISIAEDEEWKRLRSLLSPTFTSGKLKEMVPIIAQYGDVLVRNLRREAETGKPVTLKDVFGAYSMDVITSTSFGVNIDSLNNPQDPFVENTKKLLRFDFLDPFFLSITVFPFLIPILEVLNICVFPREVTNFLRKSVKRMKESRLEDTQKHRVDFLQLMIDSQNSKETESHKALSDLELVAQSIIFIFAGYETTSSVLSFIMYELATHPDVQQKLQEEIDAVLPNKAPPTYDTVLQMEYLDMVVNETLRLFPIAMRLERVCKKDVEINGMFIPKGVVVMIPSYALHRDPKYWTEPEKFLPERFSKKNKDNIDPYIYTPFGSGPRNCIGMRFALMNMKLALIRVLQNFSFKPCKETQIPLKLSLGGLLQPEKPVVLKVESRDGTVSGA
Cytochrome P450 2C9, sequence (P11712 whole entry): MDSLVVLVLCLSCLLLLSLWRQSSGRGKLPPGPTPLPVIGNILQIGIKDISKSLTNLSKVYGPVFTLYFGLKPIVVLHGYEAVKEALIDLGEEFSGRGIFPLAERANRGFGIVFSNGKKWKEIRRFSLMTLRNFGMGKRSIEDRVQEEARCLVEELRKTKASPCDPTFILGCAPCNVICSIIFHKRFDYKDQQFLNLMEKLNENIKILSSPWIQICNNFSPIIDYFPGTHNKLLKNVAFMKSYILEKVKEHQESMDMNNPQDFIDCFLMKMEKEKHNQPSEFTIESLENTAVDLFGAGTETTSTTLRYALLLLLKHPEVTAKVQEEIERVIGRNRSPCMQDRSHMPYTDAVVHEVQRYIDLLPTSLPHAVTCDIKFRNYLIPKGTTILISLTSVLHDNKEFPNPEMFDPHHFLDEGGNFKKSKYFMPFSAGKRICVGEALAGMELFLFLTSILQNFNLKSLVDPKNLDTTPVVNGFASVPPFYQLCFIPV
Cytochrome P450 2D6, sequence (P10635 whole entry): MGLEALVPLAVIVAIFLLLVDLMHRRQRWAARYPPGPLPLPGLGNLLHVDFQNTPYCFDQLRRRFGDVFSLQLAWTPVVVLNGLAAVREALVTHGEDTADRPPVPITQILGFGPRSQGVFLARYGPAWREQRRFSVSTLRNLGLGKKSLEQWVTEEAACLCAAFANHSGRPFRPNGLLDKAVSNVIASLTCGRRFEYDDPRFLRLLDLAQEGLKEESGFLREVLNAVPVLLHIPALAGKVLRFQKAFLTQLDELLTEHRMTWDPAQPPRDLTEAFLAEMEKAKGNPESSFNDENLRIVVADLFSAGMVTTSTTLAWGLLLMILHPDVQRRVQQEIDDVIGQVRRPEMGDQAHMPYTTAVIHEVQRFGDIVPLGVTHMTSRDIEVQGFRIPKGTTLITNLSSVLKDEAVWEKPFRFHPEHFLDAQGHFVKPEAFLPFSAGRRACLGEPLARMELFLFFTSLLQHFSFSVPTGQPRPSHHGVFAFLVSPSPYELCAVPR
Cytochrome P450 2C19, sequence (P33261 whole entry): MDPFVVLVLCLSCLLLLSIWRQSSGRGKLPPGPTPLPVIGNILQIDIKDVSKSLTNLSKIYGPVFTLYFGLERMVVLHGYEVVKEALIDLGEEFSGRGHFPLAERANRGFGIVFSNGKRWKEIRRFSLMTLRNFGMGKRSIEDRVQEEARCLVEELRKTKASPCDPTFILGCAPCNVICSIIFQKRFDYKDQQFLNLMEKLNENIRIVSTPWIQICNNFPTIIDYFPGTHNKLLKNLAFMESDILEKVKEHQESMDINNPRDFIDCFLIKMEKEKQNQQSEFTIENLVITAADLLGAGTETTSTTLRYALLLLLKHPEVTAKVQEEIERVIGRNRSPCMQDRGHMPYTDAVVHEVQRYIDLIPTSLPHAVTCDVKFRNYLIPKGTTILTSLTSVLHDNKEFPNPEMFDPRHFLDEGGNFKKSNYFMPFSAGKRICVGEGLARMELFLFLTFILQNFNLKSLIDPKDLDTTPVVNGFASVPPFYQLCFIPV

Compound: Cc1noc(C)c1[C@@H]1C[C@@H](c2cc(-c3cncnc3)c(F)cc2F)N=C(N)S1
- IC50 [1]: 0.07 µM

Compound: COc1ccc([C@@H]2C[C@@H](c3cc(-c4cncnc4)c(F)cc3F)N=C(N)S2)cc1OC
- IC50 [1]: 0.29 µM

Compound: Cc1noc(C)c1[C@@H]1C[C@@](C)(c2cccc(NC(=O)c3ccc(Cl)cn3)c2F)N=C(N)S1
- IC50 [1]: 0.16 µM
- remaining at 10 min, 0.5 µM [2]: 38%
- remaining at 10 min, 0.5 µM [3]: 38%
- remaining at 10 min, 0.5 µM [4]: 43%

Compound: Cc1noc(C)c1[C@@H]1C[C@@](C)(c2cc(N)cc(F)c2F)N=C(N)S1
- fraction unbound at 5 h [5]: 0.05
- Activity [6]: Non-toxic

Compound: Cc1noc(C)c1[C@]1(C)C[C@@H](c2cc(-c3cncnc3)c(F)cc2F)N=C(N)S1 (relative stereo)
- IC50 [1]: 3.7 µM

Compound: Cc1noc(C)c1[C@@H]1C[C@@H](c2cc(NC(=O)c3ccc(Cl)cn3)ccc2F)N=C(N)S1
- IC50 [1]: 0.005 µM

Compound: Cc1noc(C)c1[C@@H]1C[C@@](C)(c2cc(F)cc(NC(=O)c3ccc(Cl)cn3)c2)N=C(N)S1
- IC50 [1]: 0.0023 µM
- remaining at 10 min, 0.5 µM [2]: 39%
- remaining at 10 min, 0.5 µM [3]: 13%
- remaining at 10 min, 0.5 µM [4]: 26%

Compound: Cc1oncc1[C@]1(C)C[C@@H](c2cc(-c3cncnc3)c(F)cc2F)N=C(N)S1 (racemic)
- IC50 [1]: 0.18 µM

Compound: COc1cnc(C(=O)Nc2cc(F)c(F)c([C@]3(C)C[C@@H](c4c(C)noc4C)SC(N)=N3)c2)cn1
- IC50 [7]: > 20 µM
- IC50 [8]: > 20 µM
- concentration at 5 h [9]: 0.15 µM
- IC50 [10]: 5 µM
- Kp at 5 h [11]: 0.3
- EC50 [12]: 0.26 µM
- concentration at 5 h [13]: 0.067 µM
- IC50 [1]: 0.0009 µM
- concentration at 5 h [14]: 0.16 µM
- inhibition in vivo at 10 mg/kg [15]: 85%
- concentration at 5 h [16]: 1.5 µM
- inhibition [17]: Dose-dependent effect
- Cp(f) [18]: 0.013 µM
- remaining at 10 min, 0.5 µM [2]: 81%
- IC50 [19]: > 20 µM
- IC50 [20]: > 20 µM
- remaining at 10 min, 0.5 µM [3]: 74%
- IC50 [21]: > 20 µM
- Kp at 5 h [22]: 0.46
- IC50 [23]: > 20 µM
- EC50 [24]: 0.013 µM
- concentration at 5 h [25]: 0.36 µM
- concentration at 5 h [26]: 0.42 µM
- remaining at 10 min, 0.5 µM [4]: 69%
- Drug metabolism [27]: metabolite_detected
- inhibition [28]: Dose-dependent effect
- Kp at 5 h [29]: 0.44
- inhibition [30]: Dose-dependent effect

Compound: Cc1noc(C)c1[C@@H]1C[C@@](C)(c2cc(NC(=O)c3ccc(Cl)cn3)cc(F)c2F)N=C(N)S1
- IC50 [1]: 0.0007 µM
- remaining at 10 min, 0.5 µM [2]: 87%
- remaining at 10 min, 0.5 µM [3]: 58%
- remaining at 10 min, 0.5 µM [4]: 63%

Compound: Cc1noc(C)c1[C@@H]1C[C@@](C)(c2cc(NC(=O)c3ccc(Cl)cn3)c(F)cc2F)N=C(N)S1
- IC50 [1]: 0.031 µM
- remaining at 10 min, 0.5 µM [2]: 78%
- remaining at 10 min, 0.5 µM [3]: 75%
- remaining at 10 min, 0.5 µM [4]: 76%

Compound: COc1ccc([C@@H]2C[C@@H](c3cccc(-c4cncnc4)c3)N=C(N)S2)cc1OC
- IC50 [1]: 1.1 µM

Compound: Cc1noc(C)c1[C@@H]1C[C@@](C)(c2cc(-c3cncnc3)c(F)cc2F)N=C(N)S1
- remaining at 10 min, 0.5 µM [2]: 23%
- remaining at 10 min, 0.5 µM [3]: 48%
- remaining at 10 min, 0.5 µM [4]: 49%
- inhibition [31]: Active

Source: ChEMBL document CHEMBL3804782, “Targeting the BACE1 Active Site Flap Leads to a Potent Inhibitor That Elicits Robust Brain Aβ Reduction in Rodents” (ACS Med Chem Lett, 2016)
